Measured values collected from several papers.
Compare with care: the assays were run in different laboratories.
Target: Ephrin type-A receptor 2 (EPHA2, Homo sapiens, UniProt P29317)

Cc1ccc(NC(=O)c2ccnc(C(F)(F)F)c2)cc1-c1cc(OCCO)nc(N2CCOCC2)c1
remaining binding (binding; competition with immobilised ligand; 1 µM): 63%

C#Cc1cnc(Nc2ccnc(CO)c2)nc1Nc1ccccc1S(C)(=O)=NC#N (stereo not shown)
remaining signal (cell-free assay; 1 µM): 70%

COc1ccc2oc(-c3ccc4nc(N)oc4c3)c/c(=N\c3ccccc3NC(=O)CCN)c2c1
remaining binding (binding; 1 µM): 99%

CCCCC(=O)Nc1ccc(-c2ccc3ncn(CCC)c(=O)c3c2)cn1
remaining binding (binding; competition with immobilised ligand; 0.5 µM): 100%

N#Cc1ccc(NC(=O)Nc2ccccc2)cc1
remaining binding (cell-free assay; competition with immobilised ligand; 25 µM): 100%

COc1ccc2[nH]c3c4[nH]c5ccc(OC)cc5c4c4c(c3c2c1)C(=O)NC4=O
remaining binding (binding; competition with immobilised ligand; 1 µM): 85%

C=CC(=O)N1CCC([C@@H]2CCNc3c(C(N)=O)c(-c4ccc(Oc5ccccc5)cc4)nn32)CC1
inhibition (cell-free assay; 1 µM): 10%

C1=C/COCc2cc(ccc2OCCN2CCCC2)Nc2nccc(n2)-c2cccc(c2)COC/1
remaining binding (binding; 0.1 µM): 100%

Cc1cc(O)c(-c2ccc([C@@H](C)CN(C)C)cc2)c2c1[nH]c(=O)c1sccc12
inhibition (cell-free assay; inhibitor; 0.1 µM): -2.28%

C=CC(=O)N1CCC[C@@H](n2nc(-c3ccc(Oc4ccccc4)cc3)c3c(N)ncnc32)C1
inhibition (enzyme activity; inhibitor; 1 µM): 4%
